According to publication PMC7884954 (International Journal of Nanomedicine, 2021):

Experiments:
[1] = system: female albino (BALB/c) mice; test: In vivo acute toxicity: histopathological examinations; settings: i.v., after 7 days, H&E stain
How it was run: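 Female BALB/c mice (30–35 g, 8–10 weeks) were randomised to 6 groups (n=3) and given test formulations i.v. via tail vein as two equal doses on days 1 and 3; the saline group was the control. OECD 425 was followed except for the i.v. route. At day 7 mice were killed by cervical dislocation. Heart, liver, kidney and lungs were saline-washed, sectioned by rotary microtome, H&E-stained and examined by light microscopy.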

[2] = system: SK-OV-3 cells; test: In vitro cytotoxicity; format: cell-based, human
How it was run: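 SK-OV-3 cells (IMDM, 10% FCS, non-essential amino acids, 37°C, 7% CO2) were seeded at 10,000/well and left to adhere overnight. They were exposed to a concentration series of free drug (in DMSO) or formulations for 4 h, then switched to fresh medium without irradiation (dark). Next day, MTT (2 mg.mL−1) was added for 4 h, formazan was dissolved in DMSO, and A570 was read. Untreated cells were set as 100%. Three independent experiments; IC50 from non-linear fit.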

[3] = Ex vivo hemolysis assay; settings: human, washed red blood cells (RBC suspension diluted 1:50), pH 7.4
How it was run: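 Donor blood in EDTA was spun at 500× g for 5 min. RBCs were washed three times in DPBS pH 7.4, then diluted 1:50 in PBS. The suspension was incubated with test formulations in V-bottom plates for 1 h at 37 °C with orbital shaking. After centrifugation, supernatant absorbance was read at 540 nm. Triton X-100 defined 100% hemolysis, with saline as the other control. Triplicates, mean ± S.D.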

[4] = system: blood plasma; test: Activated partial thromboplastin time test
How it was run: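 Plasma was separated from fresh blood by centrifugation at 5000x g for 5 min. It was mixed with an equal volume of test formulation and aPTT reagent, and coagulation was activated with pre-warmed […] CaCl2. Clotting time (s) was recorded spectrophotometrically on a coagulation analyzer, […]. Triplicates, mean ± S.D.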

[5] = system: female albino (BALB/c) mice; test: In vivo acute toxicity: body visceral index; settings: i.v., post 7 days
How it was run: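 Female BALB/c mice (30–35 g, 8–10 weeks; 22 ± 2 °C, 12 h light/dark) were randomised into 6 groups of 3. Free drugs in 0.1% DMSO, formulations or saline were given i.v. via tail vein as two equal doses on days 1 and 3 (mTHPC 0.15 mg.kg−1, THP 5 mg.kg−1 equivalent). On day 7, after cervical dislocation, heart, kidney, liver and lungs were washed in saline and weighed. Organ-to-body weight index was compared with controls; mean ± S.D.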

[6] = system: SK-OV-3 cells; test: In vitro genotoxicity, alkaline comet assay; format: cell-based, human; settings: SK-OV-3, 4 h, equitoxic dose, light dose 0.05 Jcm^−2
How it was run: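 SK-OV-3 cells (100,000/well, six-well plate) adhered overnight, then treated with test formulations for 4 h at 37 °C. After a medium change, cells were irradiated at an equitoxic light dose giving 80% viability and returned for 12 h. Cells were trypsinised, washed twice in PBS, set to 80,000 cells/mL and embedded in 1% low-melting agarose. Slides were ethanol-fixed (70%, 20 min), SYBR Safe-stained and viewed by fluorescence microscopy; 50 comets scored per formulation.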

[7] = system: SK-OV-3 cells; test: Assessment of reactive oxygen species; format: cell-based, human; settings: mTHPC 5 µM, THP 50 µM, 4 h, light dose 0.5 J.cm^−2 vs dark
How it was run: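 SK-OV-3 cells (IMDM, 10% FCS, non-essential amino acids, 37°C, 7% CO2) were seeded at 25,000/well overnight and washed with DPBS pH 7.4 containing Ca2+/Mg2+. They were loaded with 25 µM H2DCFDA for 1 h at 37 °C, washed, then exposed to free drug or formulation for 4 h at 37°C. After medium exchange, cells were irradiated at 652 nm, lysed, and read at λex 485/λem 520 nm.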

[8] = system: SK-OV-3 cells; test: Cellular uptake pathway analysis with chlorpromazine and Filipin-III; format: cell-based, human; settings: 30 µM chlorpromazine, 15 µM Filipin III, light dose 0.5 Jcm^−2
How it was run: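 SK-OV-3 cells seeded at 10,000/well, adhered overnight (37 °C, 5% CO2), washed in PBS with Ca2+/Mg2+. Pre-incubated 1 h with chlorpromazine (30 µM) or Filipin III (15 µM), then exposed to test formulations or free drugs in DMSO (photosensitiser 1.5 µM, chemotherapeutic 50 µM) for a total of 4 h. Medium replaced, irradiated 0.50 J.cm−2, MTT after 24 h; un-irradiated dark control.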

[9] = system: female albino (BALB/c) mice; test: In vivo acute toxicity: serum biochemical analysis; settings: i.v., after 7 days
How it was run: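 Female BALB/c mice (30–35 g, 8–10 weeks) were used in groups of 3. Free drugs in 0.1% DMSO, formulations or saline were given i.v. via tail vein as two equal doses on days 1 and 3 (mTHPC 0.15 mg.kg−1, THP 5 mg.kg−1 equivalent). On day 7, blood was drawn under anesthesia by thoracic puncture and spun at 1200x g for 10 min. Supernatant was stored at −20 °C and then analysed on a serum biochemistry analyzer.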

SMILES: COc1cccc2c1C(=O)c1c(O)c3c(c(O)c1C2=O)C[C@@](O)(C(=O)CO)C[C@@H]3O[C@H]1C[C@H](N)[C@H](O[C@@H]2CCCCO2)[C@H](C)O1 [THP, [2″R]‐4′‐O‐tetrahydropyranyl‐doxorubicin]
- Histopathology: kidney [1]: signs of necrosis, apoptosis, as well as congestion of the renal tissue
- Histopathology: liver [1]: some signs of the apoptotic cells with fibrosis, pyknosis (condensation of nuclei due to apoptosis) and hepatic lesions
- Histopathology: lungs [1]: small changes in the lung′s histology with the breakage of the lung′s fiber
- Cytotoxicity (reduction in cell viability) ([2]; SK-OV-3, dose of 100 µM, no irradiation): 72.26 ± 5.40%
- hemolysis at 1 h [3]: 20%
- aPTT coagulation time [4]: 127.7 s
- Visceral body index: kidney weight vs control group [5]: slight increase in the organ weight
- Visceral body index: liver weight vs control group [5]: highest increase
- DNA damage class (olive tail moment, comet assay) [6]: class-II (class-II damage (5–20%; low damage))
- Intracellular ROS production [7]: no significant difference in the ROS levels
- Cellular uptake mechanism [8]: None of the inhibitors was able to minimize the uptake
- ALP level vs control group [9]: highest increase
- ALT level vs control group [9]: increased
- AST level vs control group [9]: highest level
- Bilirubin level vs control group [9]: slightly higher
- Creatinine level vs control [9]: increased
- Total protein level [9]: slight increase
- Uric acid level vs control group [9]: moderately increased

SMILES: Oc1cccc(-c2c3nc(c(-c4cccc(O)c4)c4ccc([nH]4)c(-c4cccc(O)c4)c4nc(c(-c5cccc(O)c5)c5ccc2[nH]5)CC4)C=C3)c1 [mTHPC, 5, 10, 15, 20-tetrakis (3-hydroxyphenyl) chlorin]
- Reduction of cell viability (dark toxicity) ([2]; SK-OV-3, without irradiation, highest mTHPC concentration 5 µM): 18.51 ± 1.87%
- hemolysis at 1 h [3]: 14%
- aPTT coagulation time [4]: 60.2 s
- Visceral body index: kidney weight vs control group [5]: slight increase in the organ weight
- DNA damage class (olive tail moment, comet assay) [6]: class-II (class-II damage (5–20%; low damage))
- Intracellular ROS production [7]: increased levels of intracellular ROS
- Cellular uptake mechanism [8]: None of the inhibitors was able to minimize the uptake
- ALT level vs control group [9]: increased
- AST level vs control group [9]: slightly higher
- Bilirubin level vs control group [9]: slightly higher
- Creatinine level vs control [9]: increased
- Total protein level [9]: slight increase
